Screening data deposited in PubChem BioAssay by The Scripps Research Institute Molecular Screening Center.
Compounds with a hit are over-represented: about 4% of the library has one in this group of screens.
OX1R antag-1 – human HCRTR1 antagonism; inhibition, % at 5 µM; CHO/OX1R cells, Fluo-8 calcium fluorescence, orexin A; 330,000 tested, 0.43% active; O43613; AID 434989;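 active = inhibition above its plate's threshold, mean inhibition of all tested compounds on the plate plus 3 SD, cut at about 37% in these data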;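 also: 0% = orexin A challenge wells and 100% = SB-334867-A antagonist wells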
TAAR1 antag – antagonists of human TAAR1; inhibition, % at 3 µM; CHO RD-HGA16 TAAR1, Fluo-8 calcium fluorescence, antagonist; 360,000 tested, 1.5% active; AID 624466;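 active = inhibition above a per-plate cutoff, the mean inhibition of test compounds on that plate plus 3 SD, cut at about 49% in these data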;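 also: 0% = DMSO plus EC80 beta-PEA response and 100% = DMSO alone without agonist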
Target sequence (Q96RJ0 whole entry, looked up): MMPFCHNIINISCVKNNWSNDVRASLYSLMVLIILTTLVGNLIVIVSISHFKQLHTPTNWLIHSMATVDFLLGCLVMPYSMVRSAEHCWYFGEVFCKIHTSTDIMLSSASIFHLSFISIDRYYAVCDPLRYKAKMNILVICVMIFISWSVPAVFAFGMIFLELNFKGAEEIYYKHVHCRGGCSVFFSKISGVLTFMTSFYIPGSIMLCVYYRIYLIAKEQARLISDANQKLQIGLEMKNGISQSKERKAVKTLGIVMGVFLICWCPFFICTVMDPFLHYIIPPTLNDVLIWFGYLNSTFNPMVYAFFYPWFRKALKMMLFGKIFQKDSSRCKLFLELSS
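Material: CHO RD-HGA16 cells bearing hTAAR1; compound dosing: one-point dosing, 3 µM nominal final; schedule: dye loading 75 min at 37 °C, then 30 min room temperature; measured by: calcium fluorescence with Fluo-8; control set: vehicle and agonist controls; replication: n of 1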
TAAR1 ag – agonists of human TAAR1. Q96RJ0. CHO RD-HGA16 TAAR1, Fluo-8 calcium fluorescence; vehicle wells 0%, saturating PEA agonist 100%. activation, % at 3 µM. 360,000 tested, 0.99% active;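 active = activation above the mean activation of all test compounds in the run plus 3 SD, cut at about 38% in these data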
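System: CHO RD-HGA16 cells carrying human TAAR1 plus Gα16; Incubation: 17-24 h seeding, 75 min 37 °C dye, 30 min RT; Measured by: Fluo-8 fluorescence, 5 s baseline then 140 s kinetic read; Control set: DMSO and PEA EC100; Replication: single well for each compound.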
OX1R antag-2 – OX1R (human) antagonism; OX1R-expressing cells, FRET antagonist read-out; AID 485270; inhibition, % at 6.6 µM; 330,000 tested, 1.8% active; O43613; in the data active = inhibition mostly above about 38%, no sharp cut-off; inactive = mostly below about 40%;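 also: 0% = agonist challenge alone and 100% = reference antagonist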
CHO parental Ca – counter-screen: ATP calcium response change in parental CHO cells. parental CHO-K1, ATP-induced calcium, Fluo-8 fluorescence. inhibition, % at 5.6 µM. 330,000 tested, 0.63% active;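 active = inhibition above that plate's mean sample inhibition plus 3 SD, cut at about 26% in these data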;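 also: 0% = ATP-challenged DMSO wells and 100% = DMSO wells without ATP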
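Measured by: calcium-sensitive Fluo-8 fluorescence / Test system: CHO parental line / Controls: ATP-challenged DMSO wells low, unchallenged DMSO wells high / Measure: % inhibition / Compound: single nominal dose of 5.6 µM per compound / Replicates: single well per compound, no replicates / Reagent: ATP as calcium-mobilizing challenge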
An asterisk follows results filed as active; · = no result given.

SMILES	OX1R antag-1	TAAR1 antag	TAAR1 ag	OX1R antag-2	CHO parental Ca
O=C(Nc1ccc(F)c(Cl)c1)Nc1csc2ccccc12	50*	39	6	67*	40*
N#CC1C(=N)Cc2ccccc2-c2ccccc21 (stereo not given)	·	4	4	·	·
O=[N+]([O-])c1ccc(C(=S)N2CCC(Cc3ccccc3)CC2)cc1	-10	53*	3	12	-6
O=C(Nc1nc2cc3c(cc2s1)OCCO3)c1cccs1	12	-7	3	66*	7
N#C/C(=C\c1ccc(C(=O)O)cc1)c1ccccn1	-14	-1	4	23	-6
O=C(Nc1cccnc1)c1ccc(-c2ccccc2)cc1	-12	1	1	20	-8
COc1ccc(Cl)cc1Cn1c(C)c(C(=O)NCc2cccc(C(F)(F)F)c2)sc1=O	·	12	2	·	·
COc1ccc(NS(=O)(=O)c2cccc(C(=O)NCC(c3ccc(F)cc3)N3CCOCC3)c2)cc1 (stereo not given)	0	-2	10	55*	-18
O=C(CCOc1ccccc1)Nc1cccc(S(=O)(=O)Nc2ccccc2Cl)c1	57*	25	2	55	37*
CCn1c(SCC(=O)Nc2nc3ccc(C)cc3s2)nc2c(c1=O)SC(C)C2 (stereo not given)	59*	·	·	81*	45*
CC(C)OC(=O)NC(C)(C)COC(=O)Nc1cccc(Cl)c1	20	4	9	31	35*
COCCN1CCCc2nc(-c3ccc(F)cc3)ccc21	·	-5	1	·	·
COc1ccc(-c2ccc(/C=C3/C(=N)N4C=CSC4=NC3=O)o2)c([N+](=O)[O-])c1	13	43	13	64*	-3
COc1ccc(/C=C2\CCc3c2nc2ccccc2c3C(=O)O)cc1OC	0	-13	0	75*	7
CN(CCCC(=O)O)S(=O)(=O)c1ccc2c(c1)C(=O)c1cc(S(=O)(=O)N(C)CCCC(=O)O)ccc1-2	-6	-27	1	51*	-5
COC(=O)C1CCN(CC(=O)NC(=O)NC2CCCCC2)CC1	-3	-15	0	0	-6
CC1Cc2ccccc2N1C(=O)CCNS(=O)(=O)c1cccc2nsnc12 (stereo not given)	5	2	6	60*	-27
CC(=O)Nc1sc(C)c(C)c1C(=O)OCC(=O)Nc1ccccc1	-5	-29	5	13	-5
Cc1ccnc(N2C(=O)c3ccccc3C2=O)c1	-8	-1	1	-9	-4
CCc1cc2c(nc1CC)CCCN2Cc1ccc(Br)cc1	·	-2	0	·	·
O=C(COC(=O)c1cc(-c2cccs2)nc2ccccc12)NCc1ccco1	17	21	7	72*	-12
CCN1/C(=C\C=C2\C(=O)N(C)C(=S)N2C)Sc2ccccc21	-10	-9	8	4	3
COc1ccc2oc3ccccc3c(=O)c2c1	-19	4	7	37	-4
O=C(CN1C(=O)c2ccc([N+](=O)[O-])cc2C1=O)NC1CCS(=O)(=O)C1 (stereo not given)	-6	-6	1	56*	4
COc1ccc(C(=O)Nc2c(N)nc(SCC(=O)NCC3CCCO3)[nH]c2=O)cc1 (stereo not given)	4	-3	0	3	-5
SMILES	OX1R antag-1	TAAR1 antag	TAAR1 ag	OX1R antag-2	CHO parental Ca
Cc1cc(C)n(CCc2nc(-c3ccc(C)o3)cs2)n1	-15	-7	4	15	-7
CC(=O)N(/N=C1\Sc2ccccc2C1=O)c1ccc(C)cc1C	-15	19	6	56	-9
COc1ccccc1N1C(=O)Cc2ccccc2C1=O	-5	-11	-1	17	-25
COc1ccccc1N(C)S(=O)(=O)c1ccc(C(=O)NCC(C)C)cc1	-7	-5	7	4	-11
CN(C)S(=O)(=O)c1cccc(C(=O)OCC(=O)Nc2sccc2C(N)=O)c1	14	75*	41*	37	0
CCn1cc(C(=O)NCCc2ccc(OC)cc2)c(=O)c2ccc(C)nc21	-24	-3	0	11	-19
O=C(OCc1nc2ccsc2c(=O)[nH]1)c1ccccc1	-6	9	4	14	-7
O=S(=O)(c1cnc[nH]1)N1CCc2ccccc21	-7	-3	5	12	-12
Oc1ccc2sc(-c3ccccc3O)c(-c3ccc(OCCN4CCCCC4)cc3)c2c1	·	53*	39*	·	·
CCn1c(=NC(=O)CCS(=O)(=O)c2ccccc2)sc2cccc(OC)c21	12	24	4	25	56*
COc1ccccc1NC(=O)CC1S/C(=N/N=C2\CCCc3ccccc32)NC1=O (stereo not given)	20	1	1	54*	6
CC(=O)C1=C(C)N(CC(C)C)C(=S)NC1c1cccc(Cl)c1 (stereo not given)	·	19	-3	·	·
Cc1cccc(C)c1NC(=O)c1sccc1SCc1cccc(C(F)(F)F)c1	37*	·	·	31	53*
O=C1Nc2ccc(Br)cc2C12NNc1ccccc1O2 (stereo not given)	60*	21	22	34	78*
CN(Cc1ccccc1)C(=O)CN1C(=O)c2ccc([N+](=O)[O-])cc2C1=O	-30	-17	-2	70*	-4
Cn1c(=O)oc2cc(S(=O)(=O)N3CCC(C(=O)NCCc4ccccc4)CC3)ccc21	-6	-3	1	8	41*
Cc1nc(C)c(-c2ccc(SCC(=O)Nc3cccc(Cl)c3)nn2)s1	-11	52*	8	39	-1
COc1cc(CNCc2ccccn2)ccc1OCC(N)=O	-17	-8	0	4	-4
CCc1nccn1C(=O)c1cnn2c(C(F)F)cc(-c3ccccc3)nc12	-23	·	·	66*	-16
O=C(NCCc1ccccc1)C1CCCN(S(=O)(=O)c2cccnc2)C1 (stereo not given)	-3	-2	40*	7	-3
CCN(CC)C(=O)CSc1nc2c(sc(=S)n2CC)c(=O)n1-c1ccccc1	-33	23	5	9	-22
O=C(NN=Cc1ccc(F)cc1)c1ccccc1NS(=O)(=O)c1cccs1	-6	25	7	25*	-6
CCN1C(=C2C(=O)c3ccccc3C2=O)C=Cc2ccccc21	-12	13	4	62*	-6
O=C(Cn1c(=O)n(CCc2c[nH]c3ccccc23)c(=O)c2cccnc21)Nc1ccccc1F	-3	52*	12	20	13
